Assay results taken from ChEMBL document CHEMBL5712078, “BRD9 Inhibition, Alone or in Combination with Cytostatic Compounds as a Therapeutic Approach in Rhabdoid Tumors” (Int J Mol Sci, 2017).
The source made the active and inactive calls. No cut-off for these calls is given here.

Assays:
BT-12 [1] = test: Induction of cell cycle arrest in human BT-12 cells assessed as accumulation of cells at G1 phase at 5 uM incubated for 72 hrs by flow cytometry analysis (reference value: 65+/-3.9%); format: functional
Method in brief: (§1)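 Cell cycle. Seeding and 72 h treatment as for the apoptosis assay, with I-BRD9 or BI-9564 at 0, 5, 10 or 20 µM final. A 100 µL cell suspension was stained with DAPI and read by flow cytometry. Percentage of cells in G1, n ≥3, mean ± SD, one-way ANOVA versus control.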

G-401 [2] = test: Anti-proliferative activity against human G-401 cells assessed as cell viability incubated for 72 hrs by MTT assay; format: functional, cell-based; conditions: G-401, 72 h
Method in brief: (§2)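 MTT proliferation assay. Cells were seeded at 3000 (BT16, KD, G401) or 5000 (BT12, Chla266) cells per well and drug was added after 24 h, final 0.001–100 µM. Read at 72 or 144 h; 144 h wells got fresh medium and drug on day 3. MTT for 3 h, formazan dissolved in isopropanol/0.04 N HCl, absorbance at 570/630 nm. Technical triplicates, ≥3 independent runs, IC50 derived.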

CHLA-266 [3] = test: Anti-proliferative activity against human CHLA-266 cells assessed as cell viability incubated for 144 hrs by MTT assay; format: functional, cell-based; conditions: CHLA-266, 144 h; method in brief: as §2
CHLA-266 [4] = test: Anti-proliferative activity against human CHLA-266 cells assessed as cell viability incubated for 72 hrs by MTT assay; format: functional, cell-based; conditions: CHLA-266, 72 h; method in brief: as §2
[5] = Anti-proliferative activity against human BT-16 cells assessed as cell viability incubated for 72 hrs by MTT assay; format: functional, cell-based; conditions: BT-16, 72 h; method in brief: as §2
BT-12 [6] = test: Anti-proliferative activity against human BT-12 cells assessed as cell viability incubated for 144 hrs by MTT assay; format: functional, cell-based; conditions: BT-12, 144 h; method in brief: as §2
BT-12 [7] = test: Anti-proliferative activity against human BT-12 cells assessed as cell viability incubated for 72 hrs by MTT assay; format: functional, cell-based; conditions: BT-12, 72 h; method in brief: as §2
G-401 [8] = test: Anti-proliferative activity against human G-401 cells assessed as cell viability incubated for 144 hrs by MTT assay; format: functional, cell-based; conditions: G-401, 144 h; method in brief: as §2
[9] = Anti-proliferative activity against human KD cells assessed as cell viability incubated for 72 hrs by MTT assay; format: functional, cell-based; method in brief: as §2
[10] = Anti-proliferative activity against human KD cells assessed as cell viability incubated for 144 hrs by MTT assay; format: functional, cell-based; method in brief: as §2
BT-12 [11] = test: Induction of cell cycle arrest in human BT-12 cells assessed as accumulation of cells at G1 phase at 10 uM incubated for 72 hrs by flow cytometry analysis (reference value: 65+/-3.9%); format: functional; method in brief: as §1
BT-12 [12] = test: Induction of cell cycle arrest in human BT-12 cells assessed as accumulation of cells at G1 phase at 20 uM incubated for 72 hrs by flow cytometry analysis (reference value: 65+/-3.9%); format: functional; method in brief: as §1
CHLA-266 [13] = test: Induction of cell cycle arrest in human CHLA-266 cells assessed as accumulation of cells at G1 phase at 5 uM incubated for 72 hrs by flow cytometry analysis (reference value: 74.1+/-3.2%); format: functional; method in brief: as §1
CHLA-266 [14] = test: Induction of cell cycle arrest in human CHLA-266 cells assessed as accumulation of cells at G1 phase at 10 uM incubated for 72 hrs by flow cytometry analysis (Rvb =74.1+/-3.2%); format: functional; method in brief: as §1
CHLA-266 [15] = test: Induction of cell cycle arrest in human CHLA-266 cells assessed as accumulation of cells at G1 phase at 20 uM incubated for 72 hrs by flow cytometry analysis (reference value: 74.1+/-3.2%); format: functional; method in brief: as §1
G-401 [16] = test: Induction of cell cycle arrest in human G-401 cells assessed as accumulation of cells at G1 phase at 5 uM incubated for 72 hrs by flow cytometry analysis (reference value: 51.7+/-2%); format: functional
Method in brief: (§3)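 72 h DAPI flow-cytometry cell-cycle assay. Chla266 in IMDM/20% FBS seeded at 30,000 cells/mL; G401 in DMEM/10% FBS at 10,000 cells/mL; 1 mL/well, 37 °C, 5% CO2. Next day the medium was replaced with inhibitor at final 0, 5, 10 or 20 µM. Cells were harvested, PBS-washed, and the G1 percentage was read. n ≥ 3, mean ± SD, one-way ANOVA vs control.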

G-401 [17] = test: Induction of cell cycle arrest in human G-401 cells assessed as accumulation of cells at G1 phase at 10 uM incubated for 72 hrs by flow cytometry analysis (reference value: 51.7+/-2%); format: functional; method in brief: as §3
BT-12 [18] = test: Induction of apoptosis in human BT-12 cells assessed as necrotic cells at 5 uM incubated for 72 hrs by flow cytometry analysis (reference value: 10.1+/-2.2%); format: functional
Method in brief: (§4)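 Annexin V/PI flow assay. G401 at 10,000 cells/mL and BT12 or Chla266 at 30,000 cells/mL were seeded in 12-well plates. Next day medium was replaced with medium holding I-BRD9 or BI-9564 at 0, 5, 10 or 20 µM final for 72 h. Cells were washed in PBS, stained with FITC-Annexin V and propidium iodide for 15 min in the dark at room temperature, then read by flow cytometry. Percentage of dead cells, n ≥3, mean ± SD, one-way ANOVA versus control.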

BT-12 [19] = test: Induction of apoptosis in human BT-12 cells assessed as necrotic cells at 10 uM incubated for 72 hrs by flow cytometry analysis (reference value: 10.1+/-2.2%); format: functional; method in brief: as §4
BT-12 [20] = test: Induction of apoptosis in human BT-12 cells assessed as necrotic cells at 20 uM incubated for 72 hrs by flow cytometry analysis (Rvb=10.1+/-2.2%); format: functional; method in brief: as §4
CHLA-266 [21] = test: Induction of apoptosis in human CHLA-266 cells assessed as necrotic cells at 5 uM incubated for 72 hrs by flow cytometry analysis (Rvb= 5.4+/-1.0%); format: functional; method in brief: as §4
CHLA-266 [22] = test: Induction of apoptosis in human CHLA-266 cells assessed as necrotic cells at 10 uM incubated for 72 hrs by flow cytometry analysis (Rvb= 5.4+/-1.0 %); format: functional; method in brief: as §4
CHLA-266 [23] = test: Induction of apoptosis in human CHLA-266 cells assessed as necrotic cells at 20 uM incubated for 72 hrs by flow cytometry analysis (Rvb= 5.4+/-1.0 %); format: functional; method in brief: as §4
G-401 [24] = test: Induction of apoptosis in human G-401 cells assessed as necrotic cells at 5 uM incubated for 72 hrs by flow cytometry analysis (Rvb= 6.2+/-0.8 %); format: functional; method in brief: as §4
G-401 [25] = test: Induction of apoptosis in human G-401 cells assessed as necrotic cells at 10 uM incubated for 72 hrs by flow cytometry analysis (Rvb= 6.2+/-0.8 %); format: functional; method in brief: as §4
G-401 [26] = test: Induction of apoptosis in human G-401 cells assessed as necrotic cells at 20 uM incubated for 72 hrs by flow cytometry analysis (Rvb= 6.2+/-0.8 %); format: functional; method in brief: as §4
BT-12 [27] = test: Induction of cell cycle arrest in human BT-12 cells assessed as accumulation of cells at G1 phase incubated for 72 hrs by flow cytometry analysis; format: functional, cell-based; conditions: dose 5-20 µM; method in brief: as §1
CHLA-266 [28] = test: Induction of cell cycle arrest in human CHLA-266 cells assessed as accumulation of cells at G1 phase incubated for 72 hrs by flow cytometry analysis; format: functional, cell-based; conditions: dose 5-20 µM; method in brief: as §3
G-401 [29] = test: Induction of cell cycle arrest in human G-401 cells assessed as accumulation of cells at G1 phase incubated for 72 hrs by flow cytometry analysis; format: functional, cell-based; conditions: dose 5-20 µM; method in brief: as §3
BT-12 [30] = test: Induction of apoptosis in human BT-12 cells assessed as necrotic cells incubated for 72 hrs by flow cytometry analysis; format: functional, cell-based; conditions: dose 5-20 µM; method in brief: as §4
CHLA-266 [31] = test: Induction of apoptosis in human CHLA-266 cells assessed as necrotic cells incubated for 72 hrs by flow cytometry analysis; format: functional, cell-based; conditions: dose 5-20 µM; method in brief: as §4
G-401 [32] = test: Induction of apoptosis in human G-401 cells assessed as necrotic cells incubated for 72 hrs by flow cytometry analysis; format: functional, cell-based; conditions: dose 5-20 µM; method in brief: as §4
CHLA-266 [33] = test: Cytotoxicity against human CHLA-266 cells assessed as change in cell viability at 5 to 20 uM treated for 72 hrs; format: functional, cell-based; conditions: dose 5-20 µM; method in brief: as §4

IC50 (BT-12 [6]): 17.2 µM
IC50 (BT-12 [7]): > 100 µM
SMILES: COc1cc(-c2cn(C)c(=O)c3cnccc23)c(OC)cc1CN(C)C
Activity (BT-12 [1]): 73.1%
IC50 (G-401 [2]): 12.5 µM
IC50 (CHLA-266 [3]): 33.7 µM
IC50 (CHLA-266 [4]): > 100 µM
IC50 [5]: 15.9 µM
IC50 (G-401 [8]): 10.8 µM
IC50 [9]: 22.3 µM
IC50 [10]: 10.8 µM
Activity (BT-12 [11]): 74%
Activity (BT-12 [12]): 78.9%
Activity (CHLA-266 [13]): 80%
Activity (CHLA-266 [14]): 81.2%
Activity (CHLA-266 [15]): 83.6%
Activity (G-401 [16]): 57.6%
Activity (G-401 [17]): 59.5%
Activity (BT-12 [18]): 14.2%
Activity (BT-12 [19]): 15.9%
Activity (BT-12 [20]): 17.3%
Activity (CHLA-266 [21]): 10%
Activity (CHLA-266 [22]): 11%
Activity (CHLA-266 [23]): 12.9%
Activity (G-401 [24]): 6.8%
Activity (G-401 [25]): 7.3%
Activity (G-401 [26]): 7.6%
Activity (BT-12 [27]): Dose-Dependent Effect
Activity (CHLA-266 [28]): Dose-Dependent Effect
Activity (G-401 [29]): Dose-Dependent Effect
Activity (BT-12 [30]): Dose-Dependent Effect
Activity (CHLA-266 [31]): Dose-Dependent Effect
Activity (G-401 [32]): Dose-Dependent Effect
Activity (CHLA-266 [33]): Active
